Compound activity (PubChem BioAssay)
S100A4 MyoIIA – S100A4-myosin IIA interaction inhibition; hit rate 0.14% among 360,000; S100A4/TAMRA-MyoIIA peptide fluorescence polarization; inhibition, % at 10.7 µM; P26447; AID 652163;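 active means mean inhibition of at least 70% across replicates, with every replicate also reaching that level; inconclusive means mean inhibition reaches 70% but some replicates fall short; inactive means mean inhibition below 70%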
Target sequence (P26447 whole entry, looked up): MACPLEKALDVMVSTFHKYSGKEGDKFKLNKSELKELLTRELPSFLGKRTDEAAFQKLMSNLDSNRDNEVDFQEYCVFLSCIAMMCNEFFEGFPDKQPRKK
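Material: S100A4 monomer protein / Buffer or medium: 50 mM HEPES pH 7.2, 10 mM CaCl2, 100 mM KCl / Times: 5 min incubation before reading / Benchmarks: neutral control DMSO, positive control TFP / Reagent: labelled myosin peptide probe, 5 nM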
RAD54 branch – inhibitors of human RAD54 branch migration; Q92698; RAD54 Holliday junction branch migration, FAM/BHQ fluorescence; inhibition, % at 10.4 µM; hit rate 0.14% among 360,000; AID 602329;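 active means mean normalized replicate activity at least 40 and at least half of replicates scoring 40 or more; inconclusive means only one of the two criteria met; inactive means mean below 40 and under half of replicates reaching 40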;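 further: 0% = median of neutral control wells and 100% = median of positive control wells; inhibitors cause a drop in the FAM fluorescence signal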
dFosB act-1 – mouse delta FosB homodimer activation | P13346 | purified delta FosB, TAMRA-CDK5 oligo fluorescence polarization; percent of positive-control signal above neutral wells | activation, % at 25 µM | hit rate 0.99% among 340,000 | AID 493131;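 active means mean activation above about 17%, with every replicate also reaching it, limit read from the data, passing the limit was not always enough; inconclusive means only one of the two conditions met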
Target sequence (P13346 whole entry, looked up): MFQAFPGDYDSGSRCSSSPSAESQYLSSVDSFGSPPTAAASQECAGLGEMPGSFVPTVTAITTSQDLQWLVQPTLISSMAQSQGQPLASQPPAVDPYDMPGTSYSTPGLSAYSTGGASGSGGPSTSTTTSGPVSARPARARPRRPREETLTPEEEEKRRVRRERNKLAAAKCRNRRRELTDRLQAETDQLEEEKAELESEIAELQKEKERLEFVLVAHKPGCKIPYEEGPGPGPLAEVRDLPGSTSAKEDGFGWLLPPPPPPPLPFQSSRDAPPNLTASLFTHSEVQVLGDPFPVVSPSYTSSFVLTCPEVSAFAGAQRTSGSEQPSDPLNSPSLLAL
MLL AF4-AF9 inh – inhibitors of human MLL-AF4/AF9 interaction | AID 651704 | AlphaScreen, biotin-AF4 peptide binding to FLAG-AF9 | hit rate 0.47% among 350,000 | inhibition, % at 10 µM | P42568;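 active means every replicate reaching a set inhibition limit, whatever the replicate mean, cut at about 25% in these data; inconclusive means mean inhibition reaches that limit but some replicates miss it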;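 further: 0% = plate neutral control median and 100% = total signal loss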
RAD52 inh – RAD52 (human) annealing inhibition | inhibition, % at 18.7 µM | recombinant RAD52 DNA annealing, FRET fluorescence | hit rate 0.46% among 360,000 | P43351 | AID 651710;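 active means every replicate showing at least 50% inhibition; inconclusive means mean inhibition at least 50% but not in every replicate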
dFosB act-2 – delta FosB (mouse) homodimer activation; activation, % at 24.9 µM; AID 588690; shares compounds with dFosB act-1; purified delta FosB, TAMRA-CDK5 oligo fluorescence polarization; normalised: neutral wells 0, positive control 100; 2,400 tested, under 10 active;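 active means highest replicate activation at or above 34% and every replicate reaching that threshold; inconclusive means meets only one of the two criteria; inactive means meets neither criterion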;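 further: higher polarization means more probe DNA bound by delta FosB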
Rad54 DNA ctr – counter-screen for Rad54 inhibitors: DNA binding compounds. Acridine orange-DNA displacement, fluorescence polarization, 20 min. AC50, µM (series often up to 35 µM), for inactives: at the top dose activity change, negative = DNA binding. hit rate 8% among 460. shares compounds with RAD54 branch;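 active means signal drop giving an AC50 within twice the top valid tested concentration of each sample, actives reach about 35 µM in these data; inactive means activity opposite to expected, plus the rest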;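 further: polarization loss reports compound binding to salmon sperm DNA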
AlphaScreen intf – AlphaScreen signal interference counter-screen hit. hit rate 45% among 530. shares compounds with MLL AF4-AF9 inh. AID 720494. signal luminescence. AC50, µM (highest dose often 12 µM), inactives show at the top dose activity change, negative = inhibition; cut-off not given, nearly all actives have AC50 up to about 14 µM
RAD52 DNA ctr – counter-screen for RAD52 inhibitors: DNA binding compounds. AID 652128. hit rate 8% among 1,000. shares compounds with RAD52 inh. Salmon sperm DNA/acridine orange FP displacement. AC50, µM;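 active means fitted half-maximal concentration for signal loss at or below twice the highest dose tested, in every separate run, actives reach about 64 µM in these data; inconclusive means runs disagree, or flat partial signal loss, or poor fit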
Starred values were filed as active, the others as inactive; i = inactive; ? = inconclusive; / = not tested or not shown. Sampled rows, rich in hits. Any-hit rate of the full collection: about 1.5%.

SMILES	S100A4 MyoIIA	RAD54 branch	dFosB act-1	MLL AF4-AF9 inh	RAD52 inh	AlphaScreen intf	others
Cc1ccc(-c2cc(-c3ccc(C)cc3)[n+](-c3ccc(C(=O)[O-])cc3)c(-c3ccc(C)cc3)c2)cc1	-4.3	15.5	2.6	26.4*	31.9	-26.9%
CN1CCN(c2ccc(C=O)cc2)CC1	/	-1.1	-2.4	/	/	/
O=C1CN=C(c2ccc(Br)cc2)c2c(sc3c2CCCC3)N1CCN1CCCCC1	-3.3	-0.3	-11.7	32.3*	-2.4	-37.2%
COc1ccc(C#Cc2ccc([C@@H]3[C@@H](CO)N4CCCCN(C(=O)Cc5ccccc5)C[C@H]34)cc2)cc1	11.2	4.1	/	3.5	-10.3	/
Nc1ccc(CCN2CCCC2)cc1	-3.6	?	-7.0	?	94.2*	/	Rad54 DNA ctr=5.9%
Cn1ncnc2c(=O)n(C)c(=O)nc1-2	/	72.1*	-6.0	/	/	/	Rad54 DNA ctr=7.0%
NCC(O)c1cc(O)c(O)cc1F (stereo not given)	9.3	20.6	5.6	53.3*	91.9*	-19.0%	RAD52 DNA ctr=i
CN1CCN(c2ccc(N)cc2)CC1	/	96.8*	?	/	/	/	Rad54 DNA ctr=-13.8%
CCN1CCN(c2ccc(N)cc2C)CC1	-7.1	/	7.8	42.6*	99.9*	11.8µM*	RAD52 DNA ctr=46.7µM*
COc1cc2c3cc1Oc1cc(ccc1O)C[C@@H]1c4c(cc(OC)c(O)c4Oc4cccc(c4)C[C@@H]3N(C)CC2)CC[N+]1(C)C	-0.4	18.6	15.6	1.2	69.5*	/	RAD52 DNA ctr=i
C#CCOc1ccc2c(c1)c(C(C)=O)c(C)n2Cc1ccccc1	-2.5	0.3	-3.5	1.5	-14.7	/
N#Cc1ccc(-c2ccc([C@H]3[C@@H](CO)N4CCCCN(C(=O)Cc5ccccc5)C[C@H]34)cc2)cc1	-1.2	2.6	/	-2.9	-7.8	/
CCN1C[C@]2(COC)CC[C@H](O)[C@@]34C5C[C@H]6[C@H](O)C5[C@](O)(C[C@H]6OC)[C@@H]([C@H](OC)C23)[C@@H]14 (stereo not given in full)	/	-0.3	/	/	/	/
COc1ccc(C#Cc2ccc([C@@H]3[C@H](CO)N4CCCCN(C(=O)Cc5ccccc5)C[C@@H]34)cc2)cc1	0.5	7.9	/	12.8	-21.1	/
COC(=O)[C@@H]1[C@@H](CO)[C@@H]2Cn3c(ccc(-c4ccccc4)c3=O)[C@H]1N2CCc1ccccc1	0.3	-6.4	/	-0.7	10.3	/
COC(=O)[C@H]1[C@H](CO)[C@H]2Cn3c(ccc(C4=CCCC4)c3=O)[C@@H]1N2S(=O)(=O)c1cn(C)cn1	9.6	-10.8	/	-2.0	-14.7	/
Cc1nccc2c1[nH]c1ccccc12	1.6	?	6.1	-5.7	9.3	/	Rad54 DNA ctr=-8.5%
CCN1CCN(c2ccc(N)cc2)CC1	20.4	/	2.1	81.5*	89.8*	4.52µM*	RAD52 DNA ctr=53.2µM*
Oc1ccc(CCN2CCCCC2)cc1	-67.7	-2.1	-0.5	3.8	-82.4	/
CC(C)Nc1ccc(Nc2ccccc2)cc1	-1.1	-3.2	-9.2	?	11.1	-28.8%
Oc1ccc2c3c1OC1c4[nH]c5ccccc5c4C[C@@]4(O)C(C2)N(CC2CC2)CC[C@]314 (stereo not given in full)	-3.0	-0.6	-3.4	/	-0.1	/
O=C(Cc1ccncc1)N1CCCCN2[C@H](CO)[C@@H](c3ccc(C#Cc4ccccc4F)cc3)[C@@H]2C1	-51.9	8.4	/	-4.9	-301.3	/
C[n+]1c(-c2ccccc2)c2cc(N)ccc2c2ccc(N)cc21	126.3*	88.2*	-221.3	55.3*	21.2	8.5µM*
COC(=O)[C@@H]1[C@@H](CO)[C@@H]2Cn3c(ccc(-c4ccncc4)c3=O)[C@H]1N2CCc1ccccc1	4.7	-6.8	/	-1.1	-6.5	/
COc1ccc(OC(=O)N(C)C[C@@H]2OCc3ccccc3-c3c(n(C)c4ccccc34)C(=O)N([C@@H](C)CO)C[C@@H]2C)cc1	0.5	/	/	2.4	19.0	/
COc1ccc2c(c1)c(CCN)c(C)n2Cc1ccccc1	0.5	-35.1	-5.6	33.0*	14.2	-30.1%
NCCNc1ccc([N+](=O)[O-])c2cccnc12	-2.1	/	16.5*	3.1	3.1	/	dFosB act-2=8.5
COC(=O)[C@@H]1[C@@H](CO)[C@@H]2Cn3c(ccc(/C=C/c4ccccc4)c3=O)[C@H]1N2C(=O)C1CCC1	16.0	-2.4	/	-11.9	10.3	/
